pEC50, pKi: −log10 of the molar value. Active and inactive are the calls of the source. Numbered stars: 1 amine (or outer) side, 2 acyl side, 3 side chain; on linkers, the order of the positions; unused ones are H or OH. Square brackets hold non-standard residues; d marks the D form. Peptide text beside a SMILES is read from it. X1 = O=C1[C@@H](N[*:1])Cc2ccccc2CN1CCC(=O)[*:2]; X2 = O=C([C@@H]1Cc2cc(O)ccc2CN1[*:1])[*:2]; Dmt = Cc1cc(O)cc(C)c1C[C@H](N)C(=O)O; β3hR = N=C(N)NCCC[C@H](N)CC(=O)O; Tle = CC(C)(C)[C@H](N)C(=O)O; β3hK = NCCCC[C@H](N)CC(=O)O
What was measured:
[1] = biological target: Neurotensin receptor type 2 (Homo sapiens, UniProt O95665); experiment: Displacement of [125I]-neurotensin from human recombinant NTS2 stably expressed in human 1321N1 cell membranes incubated for 60 mins by gamma counter method
Sequence of Neurotensin receptor type 2 (O95665 whole entry): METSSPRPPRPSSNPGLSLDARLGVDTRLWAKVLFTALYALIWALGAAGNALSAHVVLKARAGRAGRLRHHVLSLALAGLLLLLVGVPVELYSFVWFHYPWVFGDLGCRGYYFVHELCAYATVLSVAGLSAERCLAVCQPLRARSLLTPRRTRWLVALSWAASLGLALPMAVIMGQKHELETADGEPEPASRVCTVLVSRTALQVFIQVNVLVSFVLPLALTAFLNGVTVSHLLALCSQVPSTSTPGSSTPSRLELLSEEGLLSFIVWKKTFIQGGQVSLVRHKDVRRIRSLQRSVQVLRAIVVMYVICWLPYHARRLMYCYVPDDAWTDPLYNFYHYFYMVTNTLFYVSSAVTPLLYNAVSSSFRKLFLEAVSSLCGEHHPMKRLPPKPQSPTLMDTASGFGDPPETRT

Mu-type opioid receptor [2] = biological target: T1, Mu-type opioid receptor (Homo sapiens, UniProt P35372); experiment: Agonist activity at human MOR stably expressed in CHO cell membranes assessed as stimulation of [35S]-GTPgammaS binding incubated for 1 hr by liquid scintillation counting assay; assay type: functional
T1 sequence (P35372 whole entry): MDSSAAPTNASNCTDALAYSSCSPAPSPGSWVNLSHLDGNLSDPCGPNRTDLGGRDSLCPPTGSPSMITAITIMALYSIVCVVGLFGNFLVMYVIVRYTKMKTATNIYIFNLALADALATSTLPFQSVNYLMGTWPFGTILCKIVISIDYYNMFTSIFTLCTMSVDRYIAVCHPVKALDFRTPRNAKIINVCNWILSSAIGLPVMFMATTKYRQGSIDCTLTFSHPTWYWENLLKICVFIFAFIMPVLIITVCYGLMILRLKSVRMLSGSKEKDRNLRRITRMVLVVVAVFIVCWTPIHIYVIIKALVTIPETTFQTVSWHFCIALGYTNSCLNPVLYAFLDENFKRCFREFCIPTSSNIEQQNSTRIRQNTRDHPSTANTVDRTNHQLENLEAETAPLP
Summary of the method: (§1)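 Membranes from CHO cells stably expressing hMOR, hDOR or hKOR, prepared in 20 mM HEPES, 10 mM MgCl2, 100 mM NaCl, pH 7.4. Membranes (5–10 μg) incubated with 0.05 nM [35S]GTPγS, 10 μM GDP and graded peptide concentrations, 60 min at 25 °C. Nonspecific binding with 10 μM GTPγS, basal without ligand. GF/B filtration, scintillation counting. EC50 and Emax by nonlinear regression; Emax relative to DAMGO, DPDPE or U69,593. Duplicate, three independent experiments.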

[3] = biological target: T2, Kappa-type opioid receptor (Homo sapiens, UniProt P41145); experiment: Displacement of [3H]-U69593 from recombinant human kappa opioid receptor expressed in CHO cell membrane incubated for 60 mins by liquid scintillation counting method; assay type: cell membranes
T2 sequence (P41145 whole entry): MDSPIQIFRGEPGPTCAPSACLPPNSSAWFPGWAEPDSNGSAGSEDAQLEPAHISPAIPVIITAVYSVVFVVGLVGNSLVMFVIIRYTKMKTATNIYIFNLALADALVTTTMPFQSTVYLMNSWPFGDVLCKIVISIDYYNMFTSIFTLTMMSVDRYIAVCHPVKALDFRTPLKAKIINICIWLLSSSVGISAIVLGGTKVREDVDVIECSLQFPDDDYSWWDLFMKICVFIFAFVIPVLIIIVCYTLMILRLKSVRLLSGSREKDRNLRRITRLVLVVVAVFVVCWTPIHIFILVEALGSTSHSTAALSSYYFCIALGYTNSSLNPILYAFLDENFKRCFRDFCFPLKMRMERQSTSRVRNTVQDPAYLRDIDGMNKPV
Summary of the method: (§2)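 Membranes from CHO-hMOR, -hDOR or -hKOR cells, homogenized and washed in 50 mM Tris-HCl pH 7.4. Membranes (15–20 μg) incubated with [3H]DAMGO (MOR), [3H]diprenorphine (DOR) or [3H]U69,593 (KOR) plus graded peptide, 60 min at 25 °C. Nonspecific binding with 1–10 μM of the unlabelled ligand. GF/C filtration, scintillation counting. Ki by Cheng–Prusoff. Duplicate, three independent experiments.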

Mu-type opioid receptor [4] = biological target: T1, Mu-type opioid receptor; experiment: Agonist activity at human MOR expressed in CHO cell membranes assessed as stimulation of [35S]-GTPgammaS binding incubated for 1 hr by liquid scintillation counting assay relative to DAMGO; assay type: functional; conditions: time 60.0 min; summary of the method: as §1
[5] = biological target: T3, Delta-type opioid receptor (Homo sapiens, UniProt P41143); experiment: Agonist activity at human DOR stably expressed in CHO cell membranes assessed as stimulation of [35S]-GTPgammaS binding incubated for 1 hr by liquid scintillation counting assay relative to DPDPE; assay type: functional; conditions: time 60.0 min; summary of the method: as §1
T3 sequence (P41143 whole entry): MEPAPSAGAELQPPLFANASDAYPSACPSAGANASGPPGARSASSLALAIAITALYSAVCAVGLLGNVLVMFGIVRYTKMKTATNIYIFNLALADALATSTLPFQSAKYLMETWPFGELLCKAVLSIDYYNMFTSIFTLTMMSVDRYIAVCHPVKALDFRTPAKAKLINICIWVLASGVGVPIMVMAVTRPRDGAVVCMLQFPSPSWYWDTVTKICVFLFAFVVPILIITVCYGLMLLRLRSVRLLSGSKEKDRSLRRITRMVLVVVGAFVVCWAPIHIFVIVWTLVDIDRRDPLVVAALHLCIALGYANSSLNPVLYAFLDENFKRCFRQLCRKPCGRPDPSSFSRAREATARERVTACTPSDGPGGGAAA

Mu-type opioid receptor [6] = biological target: T1, Mu-type opioid receptor; experiment: Displacement of [3H]-DAMGO from recombinant human mu opioid receptor expressed in CHO cell membrane incubated for 60 mins by liquid scintillation counting method; assay type: cell membranes; summary of the method: as §2
Mu-type opioid receptor [7] = biological target: T1, Mu-type opioid receptor; experiment: Agonist activity at human MOR expressed in human U2OS cells assessed as increase in beta arrestin2 recruitment incubated for 90 mins by pathhunter beta-arrestin assay; assay type: cell-based
Summary of the method: (§3)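 U2OS cells stably coexpressing hMOR and enzyme acceptor-tagged β-arrestin-2, seeded at 5000 cells/well and kept 24 h at 37 °C. Graded peptide concentrations in PBS added for 90 min at 37 °C, then detection mix for 60 min at room temperature. Chemiluminescence read-out. EC50 and Emax (relative to DAMGO) by nonlinear regression. Duplicate, three independent experiments.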

[8] = biological target: T3, Delta-type opioid receptor; experiment: Displacement of [3H]-Diprenorphine from recombinant human delta opioid receptor expressed in CHO cell membrane incubated for 60 mins by liquid scintillation counting method; assay type: cell membranes; summary of the method: as §2
Mu-type opioid receptor [9] = biological target: T1, Mu-type opioid receptor; experiment: Agonist activity at human MOR expressed in human U2OS cells assessed as increase in beta arrestin2 recruitment incubated for 90 mins by pathhunter beta-arrestin assay relative to DAMGO; assay type: cell-based; conditions: filed as partial agonist; summary of the method: as §3
[10] = biological target: T4, Neurotensin receptor type 1 (Homo sapiens, UniProt P30989); experiment: Agonist activity at human NTS1 expressed in HEK293 cells co-expressing Galphaq/RlucII/GFP10-Ggamma1/Gbeta1 assessed as increase in Galphaq activation incubated for 10 mins in presence of coelenterazine 400A by BRET assay; assay type: cell-based
T4 sequence (P30989 whole entry): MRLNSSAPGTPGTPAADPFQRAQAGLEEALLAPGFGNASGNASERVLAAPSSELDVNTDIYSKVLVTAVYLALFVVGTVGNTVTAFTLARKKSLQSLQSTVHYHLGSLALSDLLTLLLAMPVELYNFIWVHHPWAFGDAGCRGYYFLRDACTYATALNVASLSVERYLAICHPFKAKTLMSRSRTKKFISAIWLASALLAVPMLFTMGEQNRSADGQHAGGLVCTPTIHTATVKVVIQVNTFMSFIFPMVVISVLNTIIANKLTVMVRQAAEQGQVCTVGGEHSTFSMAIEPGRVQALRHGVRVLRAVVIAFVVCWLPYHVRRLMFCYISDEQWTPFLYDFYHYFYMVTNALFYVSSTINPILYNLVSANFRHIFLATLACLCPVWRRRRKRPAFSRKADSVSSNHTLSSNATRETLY

[11] = biological target: T3, Delta-type opioid receptor; experiment: Agonist activity at human DOR stably expressed in CHO cell membranes assessed as stimulation of [35S]-GTPgammaS binding incubated for 1 hr by liquid scintillation counting assay; assay type: functional; summary of the method: as §1
[12] = biological target: T4, Neurotensin receptor type 1; experiment: Displacement of [125I]-neurotensin from human recombinant NTS1 stably expressed in CHO-K1 cell membranes incubated for 60 mins by gamma counter method
Mus musculus [13] = experiment: Antinociceptive activity in CD-1 mouse model of thermal-induced nociception assessed as maximum possible effect at 2.64 uM/kg, sc measured at 1 hr interval for 2 to 7 hrs by tail-flick test; assay type: functional; conditions: dose 2.64 µmol/kg; time hrs 2-7
Summary of the method: (§4)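 Male CD-1 mice, 30–35 g, 8 weeks old, 5–6 per group, each mouse tested once. Peptide or saline given sc. Radiant-heat tail-flick latency measured before dosing and at 15 min, 30 min, hourly to 8 h, and at 24 h, with a 10 s cutoff. %MPE = [(test latency − basal latency)/(cutoff − basal latency)] × 100. Two-way ANOVA with Bonferroni post hoc test, P < 0.05.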

[14] = biological target: T2, Kappa-type opioid receptor; experiment: Agonist activity at human KOR stably expressed in CHO cell membranes assessed as stimulation of [35S]-GTPgammaS binding incubated for 1 hr by liquid scintillation counting assay relative to U69593; assay type: functional; conditions: time 60.0 min; summary of the method: as §1
[15] = biological target: T4, Neurotensin receptor type 1; experiment: Agonist activity at human NTS1 expressed in HEK293 cells co-expressing Galphaq/RlucII/GFP10-Ggamma1/Gbeta1 assessed as increase in Gq activation incubated for 10 mins in presence of coelenterazine 400A by BRET assay relative to NT (8-13); assay type: cell-based
[16] = biological target: T2, Kappa-type opioid receptor; experiment: Agonist activity at human KOR stably expressed in CHO cell membranes assessed as stimulation of [35S]-GTPgammaS binding incubated for 1 hr by liquid scintillation counting assay; assay type: functional; summary of the method: as §1
Mus musculus [17] = experiment: Antinociceptive activity in CD-1 mouse model of thermal-induced nociception assessed as increase in tail withdrawal latency at 2.64 umol/kg, sc measured up to 8 hrs by tail-flick test; assay type: functional, organism-based; conditions: dose 2.64 µmol/kg, time hrs <=8; summary of the method: as §4
Mus musculus [18] = experiment: Antinociceptive activity in CD-1 mouse model of thermal-induced nociception assessed as maximum possible effect at 5.52 umol/kg, sc measured at 1 hr interval for 2 to 3 hrs by tail-flick test; assay type: functional; conditions: dose 5.52 µmol/kg; time hrs 2-3; summary of the method: as §4
Mus musculus [19] = experiment: Antinociceptive activity in CD-1 mouse model of thermal-induced nociception assessed as increase in tail withdrawal latency at 5.52 umol/kg, sc measured after 3 hrs by tail-flick test; assay type: functional, organism-based; conditions: dose 5.52 µmol/kg, time hrs >=3; summary of the method: as §4
Mu-type opioid receptor [20] = biological target: T1, Mu-type opioid receptor; experiment: Potency index, ratio of PK20 Ki to test compound Ki for displacement of [3H]-DAMGO from recombinant human mu opioid receptor expressed in CHO cell membranes
[21] = biological target: T4, Neurotensin receptor type 1; experiment: […], ratio of compound EC50 to NT(8-13) EC50 for agonist activity at human NTS1 expressed in HEK293 cells co-expressing Galphaq/RlucII/GFP10-Ggamma1/Gbeta1 assessed as increase in Gq activation incubated for 10 mins in presence of coelenterazine 400A by measuring fold value by BRET assay; assay type: cell-based; conditions: hek293, 10 min
Mus musculus [22] = experiment: Antinociceptive activity in CD-1 mouse model of thermal-induced nociception assessed as increase in tail withdrawal latency 1.82 umol/kg, sc measured after 2 to 24 hrs by tail-flick test; assay type: functional, organism-based; conditions: dose 1.82 µmol/kg, time hrs 2-24; summary of the method: as §4
Mus musculus [23] = experiment: Antinociceptive activity in CD-1 mouse model of thermal-induced nociception assessed as maximum possible effect at 1.82 umol/kg, sc measured at 1 hr by tail-flick test; assay type: functional; conditions: dose 1.82 µmol/kg

SMILES	pKi [1]	pEC50 (Mu-type opioid receptor [2])	pKi [3]	Emax (Mu-type opioid receptor [4]; filed as agonist)	Emax ([5]; filed as agonist)	pKi (Mu-type opioid receptor [6])	pEC50 (Mu-type opioid receptor [7])	pKi [8]	Emax (Mu-type opioid receptor [9])	pEC50 [10]	pEC50 [11]	pKi [12]	Emax ([14]; filed as partial agonist)	Emax [15]	pEC50 [16]	Emax [14]	Ratio Ki (Mu-type opioid receptor [20])	other results
Cc1cc(O)cc(C)c1C[C@H](NC(=O)[C@@H]1CCCN1C(=O)[C@H](CCCNC(=N)N)NC(=O)C[C@H](CCCNC(=N)N)NC(=O)CCN1Cc2ccccc2C[C@H](NC(=O)[C@@H](CCCNC(=N)N)NC(=O)[C@@H](N)Cc2c(C)cc(O)cc2C)C1=O)C(=O)N[C@H](C(=O)N[C@@H](CC(C)C)C(=O)O)C(C)(C)C (H-[Dmt][dR][X1][β3hR]RP[Dmt][Tle]L-OH)	11.52	7.54	7.55	94%	99%	8.76	5.97	7.00	68%	9.07	6.52	8.40	46%	114%	6.80	–	–	MPE (Mus musculus [13]): >=80%; Activity (Mus musculus [17]): Active
Cc1cc(O)cc(C)c1C[C@H](N)C(=O)N[C@H](CCCCN)C(=O)N[C@@H](Cc1ccccc1)C(=O)N[C@@H](Cc1ccccc1)C(=O)N[C@@H](CCCCN)C(=O)N[C@@H](CCCCN)C(=O)N1CCC[C@H]1C(=O)N[C@@H](Cc1ccccc1)C(=O)N[C@H](C(=O)N[C@@H](CC(C)C)C(=O)O)C(C)(C)C (H-[Dmt][dK]FFKKPF[Tle]L-OH)	7.53	7.88	7.47	–	–	8.38	6.02	7.33	69%	7.72	6.32	6.73	65%	101%	7.33	–	–	Emax (Mu-type opioid receptor [4]; filed as partial agonist): 91%; Emax ([5]; filed as partial agonist): 78%; MPE (Mus musculus [18]): 80%; Activity (Mus musculus [19]): inactive
Cc1cc(O)cc(C)c1C[C@H](NC(=O)[C@@H]1CCCN1C(=O)[C@H](CCCNC(=N)N)NC(=O)[C@H](CCCNC(=N)N)NC(=O)CCN1Cc2ccccc2C[C@H](NC(=O)[C@@H](CCCNC(=N)N)NC(=O)[C@@H](N)Cc2c(C)cc(O)cc2C)C1=O)C(=O)N[C@H](C(=O)N[C@@H](CC(C)C)C(=O)O)C(C)(C)C (H-[Dmt][dR][X1]RRP[Dmt][Tle]L-OH)	10.52	8.04	6.99	96%	91%	8.95	5.94	6.80	79%	8.89	6.50	9.11	–	101%	6.38	37%	2	–
Cc1cc(O)cc(C)c1C[C@H](N)C(=O)N[C@H](CCCNC(=N)N)C(=O)N[C@H]1Cc2ccccc2CN(CCC(=O)N[C@@H](CCCNC(=N)N)C(=O)N[C@@H](CCCNC(=N)N)C(=O)N2CCC[C@H]2C(=O)N2Cc3ccc(O)cc3C[C@H]2C(=O)N[C@H](C(=O)N[C@@H](CC(C)C)C(=O)O)C(C)(C)C)C1=O (H-[Dmt][dR][X1]RRP[X2][Tle]L-OH)	8.76	8.34	7.65	98%	97%	8.78	6.03	6.98	67%	5.72	6.64	5.33	–	74%	6.40	20%	2	Ratio EC50 [21]: 13000
Cc1cc(O)cc(C)c1C[C@H](N)C(=O)N[C@H](CCCNC(=N)N)C(=O)N[C@H]1Cc2ccccc2CN(CCC(N)=O)C1=O	–	–	7.78	100%	104%	9.85	8.26	8.82	107%	–	8.90	–	–	–	< 5.00	–	–	Activity (Mus musculus [22]): inactive; MPE (Mus musculus [23]): 80%
Cc1cc(O)cc(C)c1C[C@H](NC(=O)[C@@H]1CCCN1C(=O)[C@H](CCCCN)NC(=O)C[C@H](CCCCN)NC(=O)CCN1Cc2ccccc2C[C@H](NC(=O)[C@@H](CCCNC(=N)N)NC(=O)[C@@H](N)Cc2c(C)cc(O)cc2C)C1=O)C(=O)N[C@H](C(=O)N[C@@H](CC(C)C)C(=O)O)C(C)(C)C (H-[Dmt][dR][X1][β3hK]KP[Dmt][Tle]L-OH)	9.49	7.18	6.68	97%	97%	8.15	5.52	7.31	69%	8.74	6.61	7.82	–	112%	6.62	36%	2	–

Reference: ChEMBL document CHEMBL4699489, “Optimized Opioid-Neurotensin Multitarget Peptides: From Design to Structure-Activity Relationship Studies” (J Med Chem, 2020)
